Results published in ChEMBL document CHEMBL1641402, “Use of experimental design for the optimization of the production of new secondary metabolites by two Penicillium species” (J Nat Prod, 2010).
Activity calls are given as the source filed them. The calls are words filed in the database; no cut-off is given here.

Tests used:
HTB-129 = assay: (§1) Cytotoxicity against human HTB-129 cells after 72 hrs by MTT assay; type: functional, cell-based
Procedure, shortened: (§2)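 HTB-129 breast carcinoma cells kept in Leibovitz's L-15 with 2 mM L-glutamine, insulin 0.01 mg/mL, 10% FBS, penicillin/streptomycin, 37 °C in air. Seeded at 1 × 10^5 cells/mL, 24 h before dosing. Compounds in DMSO, serially diluted in medium from 200 to 1.76 µg/mL. Exposure 72 h, then MTT 3 h, DMSO solubilization, read at 570 nm. Viability as percent of untreated controls; IC50 fitted.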

[1] = tested on: Mycobacterium tuberculosis; assay: Antimycobacterial activity against Mycobacterium tuberculosis H37Rv; type: functional, organism-based
Staphylococcus aureus = assay: Antimicrobial activity against Staphylococcus aureus after 24 hrs by broth micro dilution method; type: functional
Procedure, shortened: (§3)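 Broth microdilution per NCCLS guidelines: 2-fold serial dilutions in RPMI-1640 buffered to pH 7.5 with 0.165 M MOPS, final 0.5–128 µg/mL. Inocula from 24 h tryptic soy agar cultures at 37 °C, final 10^3/10^4 cells per mL. Kanamycin and polymyxin B as controls. Incubated 24 h at 37 °C, OD 600 nm; MIC is lowest concentration giving complete (90%) growth inhibition.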

Pseudomonas aeruginosa = assay: Antimicrobial activity against Pseudomonas aeruginosa after 24 hrs by broth micro dilution method; type: functional; procedure, shortened: as §3
Escherichia coli = assay: Antimicrobial activity against Escherichia coli after 24 hrs by broth micro dilution method; type: functional; procedure, shortened: as §3
[2] = as §1; type: functional, cell-based; conditions: HTB-129, 72 h; procedure, shortened: as §2
Candida albicans [3] = assay: Antimicrobial activity against Candida albicans at 40 ug/disk; type: functional, organism-based
Candida albicans [4] = assay: Antimicrobial activity against Candida albicans at 8 ug/disk; type: functional; conditions: read-out: IZ

| Structure (SMILES) | inhibition (HTB-129) | inhibition [1] | inhibition (Staphylococcus aureus) | inhibition (Pseudomonas aeruginosa) | inhibition (Escherichia coli) | IC50 [2] [µM] | MIC (Staphylococcus aureus) [µg/mL] | MIC (Pseudomonas aeruginosa) [µg/mL] | MIC (Escherichia coli) [µg/mL] | inhibition (Candida albicans [3]) | other results |
| --- | --- | --- | --- | --- | --- | --- | --- | --- | --- | --- | --- |
| COc1ccc2c3c1C(=O)CC(C)(C)N3C(=O)[C@@]21C[C@]2([N+](=O)[O-])CN3CCC[C@@H]3C[C@H]2C1(C)C | inactive | inactive | inactive | inactive | inactive |  |  |  |  |  |  |
| CC1(C)CC(=O)c2c(ccc3c2NC(=O)[C@]32C[C@@]3([N+](=O)[O-])CN4CCC[C@H]4C[C@@H]3C2(C)C)O1.O=C(O)C(F)(F)F [CITRINALIN A] |  |  |  |  |  | 174 | > 32 | > 32 | > 32 | inactive |  |
| COc1ccc2c3c1C(=O)CC(C)(C)N3C(=O)[C@@]21C[C@@]2([N+](=O)[O-])CN3CCC[C@@H]3C[C@H]2C1(C)C | inactive | inactive | inactive | inactive | inactive |  |  |  |  |  |  |
| CC1(C)CC(=O)c2c(ccc3c2NC(=O)[C@]32C[C@@]3([N+](=O)[O-])CN4CCC[C@@H]4C[C@@H]3C2(C)C)O1.O=C(O)C(F)(F)F [CITRINALINE B] |  |  |  |  |  | 194 | > 32 | > 32 | > 32 | inactive |  |
| C[C@@H]1[C@H](O)[C@@H](C)/C=C/C=C/C=C/C=C/C=C/C=C/C=C/[C@H](O[C@@H]2O[C@H](C)[C@@H](O)[C@H](N)[C@@H]2O)C[C@@H]2O[C@](O)(C[C@@H](O)C[C@@H](O)[C@H](O)CC[C@@H](O)C[C@@H](O)CC(=O)O[C@H]1C)C[C@H](O)[C@H]2C(=O)O [AMPHOTERICIN B] |  |  |  |  |  |  |  |  |  |  | zone of inhibition at 8 µg/disc (Candida albicans [4]): 20 mm |
| C=CC(C)(C)[C@]12C=C(OC)C(=O)N3/C(=C/c4c[nH]cn4)C(=O)N[C@@]31N(OC)c1ccccc12 |  | inactive |  |  |  |  |  |  |  |  |  |
